According to ChEMBL document CHEMBL2046337, “Inhibitors for Bacterial Cell-Wall Recycling” (ACS Med Chem Lett, 2012):
Activity calls are given as the source filed them. The calls are words filed in the database; no cut-off is given here.

B1: Beta-hexosaminidase (Pseudomonas aeruginosa (strain ATCC 15692 / PAO1 / 1C / PRS 101 / LMG12228)), Q9HZK0 (protein)
chain: MQGSLMLDIGGTWLTAEDRQILRHPEVGGLIIFARNIEHPAQVRELCAAIRAIRPDLLLAVDQEGGRVQRLRQGFVRLPAMRAIADNPNAEELAEHCGWLMATEVQAVGLDLSFAPVLDLDHQRSAVVGSRAFEGDPERAALLAGAFIRGMHAAGMAATGKHFPGHGWAEADSHVAIPEDARSLEEIRRSDLVPFARLAGQLDALMPAHVIYPQVDPQPAGFSRRWLQEILRGELKFDGVIFSDDLSMAGAHVVGDAASRIEAALAAGCDMGLVCNDRASAELALAALQRLKVTPPSRLQRMRGKGYANTDYRQQPRWLEALSALRAAQLID

Experiments:
Beta-hexosaminidase = Beta-hexosaminidase (Pseudomonas aeruginosa (strain ATCC 15692 / PAO1 / 1C / PRS 101 / LMG12228), UniProt Q9HZK0); assay: Competitive inhibition of Pseudomonas aeruginosa PAO1 NagZ using PNP-GlcNAc as substrate assessed as release of 4-nitrophenolate ion after 4 mins by spectrophotometric analysis
In short: (§1)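 His-tagged NagZ, purified by Ni-affinity, at 40 nM in PBS pH 7.4 (500 µL reaction). Substrate was PNP-GlcNAc at 0.1–1 mM. 4-Nitrophenolate release was followed at 400 nm for 4 min at 25 °C, in triplicate.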

[1] = target: Beta-hexosaminidase (Pseudomonas aeruginosa (strain ATCC 15692 / PAO1 / 1C / PRS 101 / LMG12228)) (UniProt Q9HZK0); assay: Inhibition of Pseudomonas aeruginosa PAO1 NagZ using PNP-GlcNAc as substrate assessed as release of 4-nitrophenolate ion after 4 mins by spectrophotometric analysis; in short: as §1
[2] = target: T1, Membrane-bound lytic murein transglycosylase B (Escherichia coli (strain K12), UniProt P41052); assay: Binding affinity to Escherichia coli K12 MG1655 His6x-tagged MltB lytic transglycosylase assessed as intrinsic fluorescence of tryptophan and/or tyrosine residues of enzyme; set-up: species or system Escherichia coli K-12
T1 sequence (P41052 whole entry): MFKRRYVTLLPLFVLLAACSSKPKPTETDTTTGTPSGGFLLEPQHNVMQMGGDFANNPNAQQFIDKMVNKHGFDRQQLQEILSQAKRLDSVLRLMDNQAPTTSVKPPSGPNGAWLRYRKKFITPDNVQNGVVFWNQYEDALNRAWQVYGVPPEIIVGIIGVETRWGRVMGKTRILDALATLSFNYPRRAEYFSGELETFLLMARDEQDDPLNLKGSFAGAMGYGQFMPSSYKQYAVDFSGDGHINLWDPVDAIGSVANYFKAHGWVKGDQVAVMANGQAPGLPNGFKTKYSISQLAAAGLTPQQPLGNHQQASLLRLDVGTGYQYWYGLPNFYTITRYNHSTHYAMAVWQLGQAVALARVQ
In short: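 MltB at 0.25 μM in 50 mM HEPES pH 7.6, 0.20 M NaCl, Brij-35, titrated with aliquots of 42 mM aqueous compound stock; equilibrated at 25 °C with stirring after each addition. Emission read at 334.06 nm (excitation 280 nm, scan 290-450 nm), corrected for dilution. Kd from fit to one-site saturation model, with or without a non-specific binding term.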

[3] = Ratio of Kcat to Km for NagZ expressed in Escherichia coli BL21 DE3 after 35 mins by HPLC analysis
[4] = Activity at NagZ expressed in Escherichia coli BL21 DE3 after 35 mins by HPLC analysis
[5] = substrate: CO[C@@H]1O[C@H](CO)[C@@H](O[C@@H]2O[C@H](CO)[C@@H](O)[C@H](O)[C@H]2NC(C)=O)[C@H](O[C@H](C)C(=O)N[C@@H](C)C(=O)N[C@H](CCC(=O)N[C@@H](CCC[C@@H](N)C(=O)O)C(=O)N[C@H](C)C(=O)N[C@H](C)C(=O)O)C(=O)O)[C@H]1NC(C)=O; assay: Activity at Pseudomonas aeruginosa PAO1 NagZ after 35 mins by HPLC analysis
In short: (§2)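 His-tagged NagZ (pET28a, expressed in E. coli BL21 star (DE3), Ni-affinity purified) at 40 nM in PBS pH 7.4. Substrate was GlcNAc-anhMurNAc-pentapeptide or GlcNAc-MurNAc-pentapeptide at 0.15–0.9 mM, 25 °C, 35 min. Reactions were stopped with two volumes of 0.075% TFA. Substrate and product were quantified by C18 reversed-phase HPLC against an internal standard (Nα,Nε-diacetyl-L-Lys-D-Ala-D-Ala).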

[6] = substrate: CO[C@@H]1O[C@H](CO)[C@@H](O[C@@H]2O[C@H](CO)[C@@H](O)[C@H](O)[C@H]2NC(C)=O)[C@H](O[C@H](C)C(=O)N[C@@H](C)C(=O)N[C@H](CCC(=O)N[C@@H](CCC[C@@H](N)C(=O)O)C(=O)N[C@H](C)C(=O)N[C@H](C)C(=O)O)C(=O)O)[C@H]1NC(C)=O; assay: Ratio of Kcat to Km for Pseudomonas aeruginosa PAO1 NagZ after 35 mins by HPLC analysis; in short: as §2

Row | Molecule | Ki (Beta-hexosaminidase) [µM] | inhibition [1] | Kd [2] [µM] | further results
1 | CC(=O)N[C@H]1CN[C@H](CO)[C@@H](O)[C@@H]1O[C@H](C)C(=O)O | 51 | Active | 1000 | –
2 | CC(=O)N[C@H]1CN[C@H](CO)[C@@H](O)[C@@H]1O[C@H](C)C(=O)N[C@@H](C)C(=O)N[C@H](CCC(=O)O)C(=O)O | 33 | Active | 1010 | –
3 | CC(=O)N[C@H]1CN[C@H](CO)[C@@H](O)[C@@H]1O[C@H](C)C(=O)N[C@@H](C)C(=O)O | 35 | Active | 189 | –
4 | CC(=O)N[C@H]1CN[C@H](CO)[C@@H](O)[C@@H]1O | 0.3 | – | 174 | –
5 | CC(=O)N[C@H]1[C@H](O[C@H]2[C@H](O[C@H](C)C(=O)N[C@@H](C)C(=O)N[C@H](CCC(=O)N[C@@H](CCC[C@@H](N)C(=O)O)C(=O)N[C@H](C)C(=O)N[C@H](C)C(=O)O)C(=O)O)[C@@H](NC(C)=O)[C@@H]3OC[C@H]2O3)O[C@H](CO)[C@@H](O)[C@@H]1O | – | – | – | kcat/Km [3]: 6.3 ×10⁴ /M/s; Km [4]: 104 µM; kcat [4]: 6.6 s⁻¹
6 | B1 | – | – | – | Km [5]: 165 µM; kcat [5]: 0.77 s⁻¹; kcat/Km [6]: 0.5 ×10⁴ /M/s
